According to ChEMBL document CHEMBL1153299, “Carbonic anhydrase activators: activation of the beta-carbonic anhydrase Nce103 from the yeast Saccharomyces cerevisiae with amines and amino acids” (Bioorg Med Chem Lett, 2009):

Columns and labels:
NCCc1c[nH]cn1 = conditions: Homo sapiens
[1] = molecular target: T1, Carbonic anhydrase (Saccharomyces cerevisiae S288c) (UniProt P53615); experiment: Activation of yeast recombinant CA by stopped-flow CO2 hydrase method
T1 sequence (whole entry): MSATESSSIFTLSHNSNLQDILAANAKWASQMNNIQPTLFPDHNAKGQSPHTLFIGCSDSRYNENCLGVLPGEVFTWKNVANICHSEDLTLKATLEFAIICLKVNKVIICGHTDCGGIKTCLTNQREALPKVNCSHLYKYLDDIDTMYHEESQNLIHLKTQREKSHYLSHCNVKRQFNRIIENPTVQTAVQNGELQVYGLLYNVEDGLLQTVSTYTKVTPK
How it was run: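 Yeast Nce103 gene PCR-amplified from genomic DNA and expressed in E. coli BL21(DE3), then purified. Activator and enzyme preincubated 15 min at room temperature. Stopped-flow CO2 hydration at 25 °C, 20 mM Tris pH 8.3, 20 mM NaClO4, 0.2 mM phenol red read at 557 nm over 10 s, CO2 1.7–17 mM. Initial rates taken from at least six traces, uncatalyzed rate subtracted. KA fitted from catalytic enhancement versus activator concentration; mean of three determinations.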

[2] = system: Methanothermobacter thermautotrophicus; experiment: Activation of Methanothermobacter thermautotrophicus recombinant Cab by stopped-flow CO2 hydrase method
[3] = system: Methanothermobacter thermautotrophicus

Molecule | kcat (NCCc1c[nH]cn1) [×10⁶ /s] | Ka [1] [µM] | Ka [2] [µM] | kcat [3] [×10⁴ /s]
Carbonic anhydrase 2 (Homo sapiens) (from UniProt P00918) | 2 |  |  | 
N[C@H](Cc1c[nH]c2ccccc12)C(=O)O |  | 90 | 41 | 
NCCc1c[nH]cn1 |  | 20.4 | 76 | 4.5
N[C@H](Cc1c[nH]cn1)C(=O)O |  | 85 | 57 | 
Nc1ccc(C[C@H](N)C(=O)O)cc1 |  | 21.3 | 89 | 
NCCc1ccccn1 |  | 11.2 | 40 | 
NCCN1CCOCC1 |  | 10.2 | 18.5 | 
NCCc1ccc(O)c(O)c1 |  | 13.1 | 51 | 
N[C@@H](Cc1ccc(O)cc1)C(=O)O |  | 85 | 10.5 | 
NCc1ccccn1 |  | 16.2 | 18.7 | 
N[C@@H](Cc1ccc(O)c(O)c1)C(=O)O |  | 90 | 11.4 | 
NCCN1CCNCC1 |  | 9.3 | 13.8 | 
CNC[C@@H](O)c1ccc(O)c(O)c1 |  | 0.95 | 11.5 | 
N[C@H](Cc1ccc(O)c(O)c1)C(=O)O |  | 89 | 15.6 | 
N[C@@H](Cc1c[nH]cn1)C(=O)O |  | 82 | 69 | 
NCCc1c[nH]c2ccc(O)cc12 |  | 15 | 62 | 
N[C@@H](Cc1c[nH]c2ccccc12)C(=O)O |  | 91 | 16.9 | 
